In brackets after ≈: the same amount, converted by molar mass.
Key:
SK-OV-3 = experiment: Cytotoxicity against human SKOV3 cells by MTT assay; type: functional; details: for EC50: Homo sapiens, SK-OV-3, read-out: ED50 (the source's name)
Summary of the method: (§1)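 Human solid tumour lines tested at the Purdue Cancer Center cell culture laboratory using a standard MTT viability method, with adriamycin run as the control substance.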

A498 = experiment: Cytotoxicity against human A498 cells by MTT assay; type: functional; details: for EC50: Homo sapiens, A498, read-out: ED50 (the source's name); summary of the method: as §1
A-431 = experiment: Cytotoxicity against human A431 cells by MTT assay; type: functional; details: for EC50: Homo sapiens, A-431, read-out: ED50 (the source's name); summary of the method: as §1
A549 = experiment: Cytotoxicity against human A549 cells by MTT assay; type: functional; details: for EC50: Homo sapiens, A549, read-out: ED50 (the source's name); summary of the method: as §1
HT-29 = experiment: Cytotoxicity against human HT-29 cells by MTT assay; type: functional; details: for EC50: Homo sapiens, HT-29, read-out: ED50 (the source's name); summary of the method: as §1
MCF7 = experiment: Cytotoxicity against human MCF7 cells by MTT assay; type: functional; details: for EC50: Homo sapiens, MCF7, read-out: ED50 (the source's name); summary of the method: as §1
PC-3 = experiment: Cytotoxicity against human PC3 cells by MTT assay; type: functional; details: for EC50: Homo sapiens, PC-3, read-out: ED50 (the source's name); summary of the method: as §1
SK-MEL-5 = experiment: Cytotoxicity against human SK-MEL-5 cells by MTT assay; type: functional; details: for EC50: Homo sapiens, SK-MEL-5, read-out: ED50 (the source's name); summary of the method: as §1
[1] = Inhibition of bovine brain tubulin polymerization by turbidity assay; set-up: species or system Bos taurus
Summary of the method: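 Microtubule protein isolated from bovine brain, 1 mg/ml, with 1 mM GTP and graded inhibitor concentrations. Turbidity increase read at 340 nm over 30 min at 37°. Positive control contained MTP plus GTP; negative control contained MTP only.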

[2] = Inhibition of bovine brain tubulin polymerization by sedimentation assay; set-up: species or system Bos taurus
Summary of the method: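 Microtubule protein from bovine brain (1 mg/ml) with 1 mM GTP and varying inhibitor levels, incubated 30 min at 37°. Microtubules pelleted at 100,000 g for 5 min. Supernatant protein measured by BCA. Sedimented protein calculated relative to the positive control (MTP+GTP) and negative control (MTP alone).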

`COc1cc(-c2c3c(cc4cc5c(cc24)OCO5)COC3=O)cc2c1OCO2` showed an EC50 (SK-OV-3) of 0.0067 µg/mL (≈ 0.0177 µM), an EC50 (A498) of 0.078 µg/mL (≈ 0.206 µM) and an EC50 (A-431) of 0.18 µg/mL (≈ 0.476 µM). For the same compound, the EC50 (A549) was 0.049 µg/mL (≈ 0.13 µM), the EC50 (HT-29) was 0.29 µg/mL (≈ 0.767 µM) and the EC50 (MCF7) was 9.7 µg/mL (≈ 25.6 µM). The EC50 (PC-3) was 0.15 µg/mL (≈ 0.396 µM), the EC50 (SK-MEL-5) was 0.0035 µg/mL (≈ 0.00925 µM) and the IC50 [1] was 5000 nM. For the same compound, the IC50 [2] was 20000 nM.

For `COc1cc([C@@H]2c3cc4c(cc3C[C@H]3COC(=O)[C@H]32)OCO4)cc2c1OCO2`, the EC50 (SK-OV-3) was 0.832 µg/mL (≈ 2.18 µM), the EC50 (A498) was 0.76 µg/mL (≈ 1.99 µM) and the EC50 (A-431) was 0.96 µg/mL (≈ 2.51 µM). The EC50 (A549) was 0.46 µg/mL (≈ 1.2 µM), the EC50 (HT-29) was 0.1 µg/mL (≈ 0.262 µM) and the EC50 (MCF7) was 4.1 µg/mL (≈ 10.7 µM). It also gave an EC50 (PC-3) of 3.1 µg/mL (≈ 8.11 µM), an EC50 (SK-MEL-5) of 0.77 µg/mL (≈ 2.01 µM) and an IC50 [1] of 40000 nM. For the same compound, the IC50 [2] was 45000 nM.

For `COc1cc([C@@H]2c3cc4c(cc3C[C@H]3COC(=O)[C@@H]32)OCO4)cc2c1OCO2` [AUSTROBAILIGNAN 1], the ED50 (SK-OV-3) was 2.7 ×10⁻⁶ ug/ml, the ED50 (A498) was 3.2 ×10⁻⁶ ug/ml and the ED50 (A-431) was 3.6 ×10⁻⁶ ug/ml. The ED50 (A549) was 3.9 ×10⁻⁶ ug/ml, the ED50 (HT-29) was 3.7 ×10⁻⁶ ug/ml and the ED50 (MCF7) was 5.2 ×10⁻⁵ ug/ml. It also gave an ED50 (PC-3) of 3.3 ×10⁻⁶ ug/ml, an ED50 (SK-MEL-5) of 3 ×10⁻⁷ ug/ml and an IC50 [1] of 800 nM. It also gave an IC50 [2] of 1000 nM.

With `COc1cccc2c1C(=O)c1c(O)c3c(c(O)c1C2=O)C[C@@](O)(C(=O)CO)C[C@@H]3O[C@H]1C[C@H](N)[C@H](O)[C@H](C)O1` [DOXORUBICIN] the EC50 (SK-OV-3) was 0.0025 µg/mL (≈ 0.0046 µM), the EC50 (A498) was 0.0032 µg/mL (≈ 0.00589 µM) and the EC50 (A-431) was 0.012 µg/mL (≈ 0.0221 µM). For the same compound, the ED50 (A549) was 3.1 ×10⁻⁴ ug/ml, the ED50 (HT-29) was 5.6 ×10⁻⁴ ug/ml and the EC50 (MCF7) was 0.02 µg/mL (≈ 0.0368 µM). It also gave an EC50 (PC-3) of 0.01 µg/mL (≈ 0.0184 µM) and an ED50 (SK-MEL-5) of 2.8 ×10⁻⁴ ug/ml.

For `COc1cc([C@@H]2c3cc4c(cc3[C@H](O)[C@H]3COC(=O)[C@H]23)OCO4)cc(OC)c1OC` [PODOFILOX], the ED50 (SK-OV-3) was 4.2 ×10⁻⁵ ug/ml, the ED50 (A498) was 3.4 ×10⁻⁷ ug/ml and the ED50 (A-431) was 1.1 ×10⁻⁶ ug/ml. The ED50 (A549) was 7.7 ×10⁻⁸ ug/ml, the ED50 (HT-29) was 4.7 ×10⁻⁸ ug/ml and the ED50 (MCF7) was 1.1 ×10⁻⁶ ug/ml. The ED50 (PC-3) was 1.2 ×10⁻⁷ ug/ml, the ED50 (SK-MEL-5) was 4.1 ×10⁻⁸ ug/ml and the IC50 [1] was 600 nM. It also gave an IC50 [2] of 1000 nM.

— ChEMBL document CHEMBL1150073, “Cytotoxic cyclolignans from Koelreuteria henryi” (J Nat Prod, 1994)
